The source made the active and inactive calls. No cut-off for these calls is given here.
Key:
[1] = biological target: T1, Protease, putative (Plasmodium falciparum 3D7) (UniProt Q8I1Y2); assay: Inhibition of Plasmodium falciparum 3D7 PFD0230c-mediated SERA5 processing at 1 1 to 100 uM after 6 to 8 hrs by SDS-PAGE
T1 sequence (whole entry): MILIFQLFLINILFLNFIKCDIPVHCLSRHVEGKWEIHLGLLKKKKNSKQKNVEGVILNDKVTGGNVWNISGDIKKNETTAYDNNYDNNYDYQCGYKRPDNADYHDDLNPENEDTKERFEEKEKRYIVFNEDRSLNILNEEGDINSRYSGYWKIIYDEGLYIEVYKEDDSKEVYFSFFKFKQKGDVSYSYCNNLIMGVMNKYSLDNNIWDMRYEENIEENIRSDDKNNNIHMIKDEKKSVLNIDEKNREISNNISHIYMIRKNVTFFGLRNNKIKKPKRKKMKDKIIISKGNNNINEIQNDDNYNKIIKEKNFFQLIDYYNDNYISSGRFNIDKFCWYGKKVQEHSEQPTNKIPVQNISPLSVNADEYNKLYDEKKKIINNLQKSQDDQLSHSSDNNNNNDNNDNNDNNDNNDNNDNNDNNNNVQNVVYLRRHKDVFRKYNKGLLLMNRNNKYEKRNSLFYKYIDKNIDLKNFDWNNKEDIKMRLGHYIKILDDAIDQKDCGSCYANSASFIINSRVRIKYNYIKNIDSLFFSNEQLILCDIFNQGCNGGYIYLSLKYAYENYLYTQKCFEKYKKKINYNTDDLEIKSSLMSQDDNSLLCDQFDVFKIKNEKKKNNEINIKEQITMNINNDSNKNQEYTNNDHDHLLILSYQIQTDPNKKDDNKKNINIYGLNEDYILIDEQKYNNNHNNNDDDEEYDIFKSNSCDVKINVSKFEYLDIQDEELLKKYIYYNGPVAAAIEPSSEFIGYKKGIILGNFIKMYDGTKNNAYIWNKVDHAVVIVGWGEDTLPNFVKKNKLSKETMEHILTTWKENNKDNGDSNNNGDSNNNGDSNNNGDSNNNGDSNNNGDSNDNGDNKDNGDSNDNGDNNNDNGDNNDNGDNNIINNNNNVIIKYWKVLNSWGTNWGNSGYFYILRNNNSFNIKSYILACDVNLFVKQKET
Procedure, shortened: (§1)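 Percoll-enriched schizonts (36–40 h post invasion) treated with inhibitor for 6–8 h in serum-free RPMI. Medium run on 8% SDS-PAGE; schizont pellet solubilized in SDS loading buffer. SERA5 detected by western blot with a monoclonal recognizing the P50 product; PfSUB1 detected with antisera.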

[2] = Inhibition of Plasmodium falciparum SUB1 by fluorescence spectrophotometry
Procedure, shortened: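 Recombinant PfSUB1 cleavage of the fluorogenic peptide substrate pepF1-6R measured over a range of inhibitor concentrations. IC50 taken from the curve fit.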

Plasmodium falciparum [3] = assay: Antiplasmodial activity against Plasmodium falciparum schizont infected in human erythrocytes assessed as effect on parasite ring-to-schizont morphology at 1 to 100 uM after 24 by propidium iodide staining-based FACS analysis; format: functional, organism-based
Plasmodium falciparum [4] = assay: Antiplasmodial activity against Plasmodium falciparum schizont infected in human erythrocytes assessed as blockade of parasite-mediated rupture of erythrocytes after 24 by propidium iodide staining-based FACS analysis; format: functional, organism-based
Procedure, shortened: (§2)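 Synchronous early schizonts (~36 h post invasion) exposed to inhibitor for 24 h at 37 °C. Cells fixed in 0.05% glutaraldehyde/PBS overnight at 4 °C, permeabilized with 0.25% Triton X-100 and stained with propidium iodide. Flow cytometry gated ring and schizont populations as fractions of total parasitemia, normalized to averaged DMSO wells. Triplicate runs.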

[5] = Cytotoxicity against african green monkey BSC1 cells after 24 hrs by celltiter glo assay; format: cell-based; conditions: chlorocebus aethiops, bsc-1, 24 h
Procedure, shortened: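 BSC-1 African green monkey kidney epithelial cells exposed to compounds; viability read by CellTiter-Glo luminescence.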

Plasmodium falciparum [6] = assay: Inhibition of Plasmodium falciparum SUB1-mediated SERA5 processing at 1 1 to 100 uM after 6 to 8 hrs by SDS-PAGE; procedure, shortened: as §1
Plasmodium falciparum [7] = assay: Antiplasmodial activity against Plasmodium falciparum schizont infected in human erythrocytes assessed as effect on schizont morphology at 1 to 100 uM after 24 by propidium iodide staining-based FACS analysis; format: functional, organism-based
Plasmodium falciparum [8] = assay: Antiplasmodial activity against Plasmodium falciparum schizont infected in human erythrocytes assessed as inhibition of ring-stage parasite growth at 1 to 100 uM after 24 by propidium iodide staining-based FACS analysis; format: functional, organism-based
[9] = biological target: T2, Probable cathepsin C (Plasmodium falciparum 3D7) (UniProt Q8IIJ9); assay: Inhibition of Plasmodium falciparum 3D7 cathepsin C by fluorescence spectrophotometry
T2 sequence (whole entry): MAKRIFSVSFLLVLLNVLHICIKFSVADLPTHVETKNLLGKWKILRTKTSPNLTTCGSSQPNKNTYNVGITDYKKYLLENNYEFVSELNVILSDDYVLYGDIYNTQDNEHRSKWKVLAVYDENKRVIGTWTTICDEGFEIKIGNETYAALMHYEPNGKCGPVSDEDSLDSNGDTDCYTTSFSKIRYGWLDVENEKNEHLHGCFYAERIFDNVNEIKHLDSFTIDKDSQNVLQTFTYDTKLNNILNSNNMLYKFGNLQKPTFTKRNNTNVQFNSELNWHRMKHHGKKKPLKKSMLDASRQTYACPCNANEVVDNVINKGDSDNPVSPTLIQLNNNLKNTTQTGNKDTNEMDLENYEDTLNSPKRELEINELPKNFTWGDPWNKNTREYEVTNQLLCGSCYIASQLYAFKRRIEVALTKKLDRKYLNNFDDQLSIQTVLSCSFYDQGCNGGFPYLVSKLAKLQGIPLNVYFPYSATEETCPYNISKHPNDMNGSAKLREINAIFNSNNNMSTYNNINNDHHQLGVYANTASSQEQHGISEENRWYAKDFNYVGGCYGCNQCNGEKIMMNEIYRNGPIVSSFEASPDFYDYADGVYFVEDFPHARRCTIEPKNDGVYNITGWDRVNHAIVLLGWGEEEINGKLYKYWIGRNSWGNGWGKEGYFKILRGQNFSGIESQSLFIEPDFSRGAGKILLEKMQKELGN

[10] = biological target: T3, Preprocathepsin c, putative (Plasmodium falciparum 3D7) (UniProt Q8I0V1); assay: Inhibition of Plasmodium falciparum 3D7 PFL2290w by fluorescence spectrophotometry
T3 sequence (whole entry): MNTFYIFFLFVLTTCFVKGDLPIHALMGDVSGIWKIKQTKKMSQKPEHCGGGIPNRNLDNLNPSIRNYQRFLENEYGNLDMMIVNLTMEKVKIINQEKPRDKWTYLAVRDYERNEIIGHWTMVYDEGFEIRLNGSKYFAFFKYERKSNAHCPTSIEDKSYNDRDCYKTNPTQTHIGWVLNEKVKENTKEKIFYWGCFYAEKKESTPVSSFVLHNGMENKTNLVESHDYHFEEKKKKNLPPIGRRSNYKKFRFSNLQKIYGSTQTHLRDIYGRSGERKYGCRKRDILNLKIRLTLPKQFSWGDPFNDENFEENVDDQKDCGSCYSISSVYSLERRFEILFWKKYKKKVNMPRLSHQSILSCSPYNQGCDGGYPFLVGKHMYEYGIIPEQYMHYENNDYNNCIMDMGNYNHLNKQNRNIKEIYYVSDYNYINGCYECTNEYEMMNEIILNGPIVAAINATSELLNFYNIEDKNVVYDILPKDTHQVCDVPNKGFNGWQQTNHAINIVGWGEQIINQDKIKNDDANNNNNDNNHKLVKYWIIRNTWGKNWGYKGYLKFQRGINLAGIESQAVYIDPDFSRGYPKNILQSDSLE

[11] = biological target: T4, Falcipain-3 (Plasmodium falciparum 3D7) (UniProt Q8IIL0); assay: Inhibition of Plasmodium falciparum 3D7 falcipain-3 by fluorescence spectrophotometry
T4 sequence (whole entry): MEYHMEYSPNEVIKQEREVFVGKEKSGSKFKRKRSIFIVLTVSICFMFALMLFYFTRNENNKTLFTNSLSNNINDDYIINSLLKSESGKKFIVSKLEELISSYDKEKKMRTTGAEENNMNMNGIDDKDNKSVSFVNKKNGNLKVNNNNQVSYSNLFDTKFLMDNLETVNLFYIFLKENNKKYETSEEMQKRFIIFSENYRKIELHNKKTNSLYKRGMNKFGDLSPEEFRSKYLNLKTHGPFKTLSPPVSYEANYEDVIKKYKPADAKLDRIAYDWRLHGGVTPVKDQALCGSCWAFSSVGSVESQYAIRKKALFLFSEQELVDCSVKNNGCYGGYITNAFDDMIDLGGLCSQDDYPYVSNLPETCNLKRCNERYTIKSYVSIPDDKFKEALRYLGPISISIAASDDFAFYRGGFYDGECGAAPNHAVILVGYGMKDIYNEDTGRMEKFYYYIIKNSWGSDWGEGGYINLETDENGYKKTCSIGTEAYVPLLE

[12] = biological target: T1, Protease, putative (Plasmodium falciparum 3D7); assay: Inhibition of Plasmodium falciparum 3D7 PFD0230c-mediated rupture of infected human red blood cells at 10 uM after 24 hrs by giemsa staining
Procedure, shortened: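 Giemsa-stained thin blood films were read from schizonts exposed at 36 h post invasion to 10 µM inhibitor, to assess rupture and morphology.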

[13] = biological target: T1, Protease, putative (Plasmodium falciparum 3D7); assay: Inhibition of Plasmodium falciparum 3D7 PFD0230c-mediated rupture of infected human red blood cells at 1 to 100 uM after 24 hrs by propidium iodide staining-based FACS analysis
Procedure, shortened: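 Schizonts at 36 h post invasion treated in triplicate with 1–100 µM inhibitor for 24 h, then propidium iodide stained and analyzed by flow cytometry. Schizont accumulation is expressed as fold increase over the DMSO control.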

[14] = biological target: T5, Cysteine proteinase falcipain-1 (Plasmodium falciparum 3D7) (UniProt Q8I6V0); assay: Inhibition of Plasmodium falciparum 3D7 falcipain-1 by fluorescence spectrophotometry
T5 sequence (whole entry): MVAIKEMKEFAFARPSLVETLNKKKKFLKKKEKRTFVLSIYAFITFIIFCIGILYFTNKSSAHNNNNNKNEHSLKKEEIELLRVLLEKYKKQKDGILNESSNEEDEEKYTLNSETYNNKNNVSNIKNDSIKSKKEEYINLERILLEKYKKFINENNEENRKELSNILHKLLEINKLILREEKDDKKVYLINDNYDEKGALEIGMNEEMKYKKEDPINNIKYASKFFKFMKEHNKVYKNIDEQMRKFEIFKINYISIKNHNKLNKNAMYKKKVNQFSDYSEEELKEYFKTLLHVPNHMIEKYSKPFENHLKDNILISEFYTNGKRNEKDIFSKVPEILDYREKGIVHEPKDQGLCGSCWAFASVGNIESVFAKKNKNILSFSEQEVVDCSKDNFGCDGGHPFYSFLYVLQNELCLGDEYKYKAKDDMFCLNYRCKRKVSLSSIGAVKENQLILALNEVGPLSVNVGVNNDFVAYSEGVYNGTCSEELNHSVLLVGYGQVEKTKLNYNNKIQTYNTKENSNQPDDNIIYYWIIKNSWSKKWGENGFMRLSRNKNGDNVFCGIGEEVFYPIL

Plasmodium falciparum [15] = assay: Inhibition of Plasmodium falciparum 3D7 falcipain-2 by fluorescence spectrophotometry
Plasmodium falciparum [16] = assay: Displacement of JCP104 from Plasmodium falciparum SUB1 at 50 uM by SDS-PAGE
Plasmodium falciparum [17] = assay: Inhibition of Plasmodium falciparum SUB1-mediated rupture of infected human red blood cells at 50 uM after 24 hrs by propidium iodide staining-based FACS analysis
Procedure, shortened: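 Early schizonts (~36 h post invasion) given 50 µM compound (final) for 24 h at 37 °C, then glutaraldehyde-fixed, Triton-permeabilized and propidium iodide stained. Flow cytometric schizont fraction normalized to DMSO controls.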

[18] = biological target: T1, Protease, putative (Plasmodium falciparum 3D7); assay: Inhibition of Plasmodium falciparum 3D7 PFD0230c by fluorescence spectrophotometry
[19] = biological target: T1, Protease, putative (Plasmodium falciparum 3D7); assay: Inhibition of Plasmodium falciparum 3D7 PFD0230c-mediated rupture of infected human red blood cells after 24 hrs by propidium iodide staining-based FACS analysis; procedure, shortened: as §2

Structure (SMILES): O=C(CCCCCNC(=O)CCCC[C@H]1SC[C@H]2NC(=O)N[C@H]21)NCCCCCC(=O)Nc1ccc2c(Cl)c(OCCc3ccccc3)oc(=O)c2c1
- inhibition [1]: Active
- IC50 [2]: 18 µM
- Activity (Plasmodium falciparum [3]): inactive
- EC50 (Plasmodium falciparum [4]): 22 µM
- Activity [5]: Non-toxic
- inhibition (Plasmodium falciparum [6]): Active
- Activity (Plasmodium falciparum [7]): inactive
- inhibition (Plasmodium falciparum [8]): Active

Structure (SMILES): NC(=O)[C@H](Cc1ccc(O)cc1)NC(=O)CCCCCCCCCCS(=O)(=O)/C=C/[C@H](CCc1ccccc1)NC(=O)[C@@H](N)Cc1ccc(O)c([N+](=O)[O-])c1
- inhibition [9]: Active
- inhibition [10]: Active

Structure (SMILES): O=C(N[C@H](/C=C/S(=O)(=O)c1ccccc1)CCc1ccccc1)C1CCCN1 (stereo not given in full)
- inhibition [11]: inactive
- inhibition [1]: Active
- inhibition [12]: inactive
- inhibition [13]: inactive
- inhibition [9]: Active
- inhibition (Plasmodium falciparum [6]): Active
- inhibition [14]: Active
- inhibition (Plasmodium falciparum [15]): inactive

Structure (SMILES): CCOC(=O)[C@H]1O[C@@H]1C(=O)N[C@H](C(=O)NCCc1ccc(O)cc1)[C@@H](C)CC
- inhibition [12]: Active

Structure (SMILES): O=C(CCCC[C@H]1SC[C@H]2NC(=O)N[C@H]21)Nc1ccc2c(Cl)c(OCCc3ccccc3)oc(=O)c2c1
- Activity (Plasmodium falciparum [16]): Active
- Activity (Plasmodium falciparum [17]): Active
- inhibition (Plasmodium falciparum [17]): Active

Structure (SMILES): O=C(CCCC[C@H]1SC[C@H]2NC(=O)N[C@H]21)NCCCCCC(=O)Nc1ccc2c(Cl)c(OCCc3ccccc3)oc(=O)c2c1
- Activity (Plasmodium falciparum [16]): Active
- Activity (Plasmodium falciparum [17]): Active
- inhibition (Plasmodium falciparum [17]): Active

Structure (SMILES): N[C@@H](Cc1ccc(O)c([N+](=O)[O-])c1)C(=O)N[C@H](/C=C/S(=O)(=O)c1ccccc1)CCc1ccccc1
- inhibition [1]: Active
- inhibition [12]: Active
- inhibition [18]: Active
- inhibition (Plasmodium falciparum [6]): Active
- inhibition [19]: Dose-dependent effect
